Reference: ChEMBL document CHEMBL1144343 (J Med Chem, 2005)
Where a SMILES comes first, the peptide text is derived from it. [ ]: non-standard residue; d: D form. Phe(4-NH2) = Nc1ccc(C[C@H](N)C(=O)O)cc1

Tests used:
[1] = target: T1, Angiotensin II receptor (AT-1) type-1 (Rattus norvegicus, UniProt P29089+P25095); experiment: Displacement of [125I]-Ang II from angiotensin II receptor type 1 in rat liver membranes; assay type: cell membranes, Membrane
T1 sequence (P29089 whole entry): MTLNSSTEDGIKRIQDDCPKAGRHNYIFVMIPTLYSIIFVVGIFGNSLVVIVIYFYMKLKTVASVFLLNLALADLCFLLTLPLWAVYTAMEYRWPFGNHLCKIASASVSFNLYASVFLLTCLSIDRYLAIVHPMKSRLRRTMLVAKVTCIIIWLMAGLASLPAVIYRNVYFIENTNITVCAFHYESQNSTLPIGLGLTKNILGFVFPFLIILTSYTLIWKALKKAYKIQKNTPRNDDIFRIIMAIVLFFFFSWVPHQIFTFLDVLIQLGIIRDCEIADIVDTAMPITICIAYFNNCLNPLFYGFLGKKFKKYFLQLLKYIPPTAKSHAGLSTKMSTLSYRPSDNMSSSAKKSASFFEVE
T1 sequence (P25095 whole entry): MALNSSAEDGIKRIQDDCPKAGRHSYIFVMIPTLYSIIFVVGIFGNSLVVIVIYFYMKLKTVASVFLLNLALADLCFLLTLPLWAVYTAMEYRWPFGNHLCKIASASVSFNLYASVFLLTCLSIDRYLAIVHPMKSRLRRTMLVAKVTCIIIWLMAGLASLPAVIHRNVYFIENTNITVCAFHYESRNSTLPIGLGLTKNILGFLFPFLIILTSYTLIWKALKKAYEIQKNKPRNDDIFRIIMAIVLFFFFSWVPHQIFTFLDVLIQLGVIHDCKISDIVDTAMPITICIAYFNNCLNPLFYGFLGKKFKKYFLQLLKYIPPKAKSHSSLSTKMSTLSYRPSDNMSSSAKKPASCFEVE

NG108-15 = experiment: Effect on neurite outgrowth in NG108-15 cells after treatment for 3 days (control 2.26%)
[2] = target: T2, Type-2 angiotensin II receptor (Homo sapiens) (UniProt P50052); experiment: Effect on [3H]thymidine incorporation into PC12 cells expressing AT2 receptors at 1.0 uM; conditions: PC-12
T2 sequence (whole entry): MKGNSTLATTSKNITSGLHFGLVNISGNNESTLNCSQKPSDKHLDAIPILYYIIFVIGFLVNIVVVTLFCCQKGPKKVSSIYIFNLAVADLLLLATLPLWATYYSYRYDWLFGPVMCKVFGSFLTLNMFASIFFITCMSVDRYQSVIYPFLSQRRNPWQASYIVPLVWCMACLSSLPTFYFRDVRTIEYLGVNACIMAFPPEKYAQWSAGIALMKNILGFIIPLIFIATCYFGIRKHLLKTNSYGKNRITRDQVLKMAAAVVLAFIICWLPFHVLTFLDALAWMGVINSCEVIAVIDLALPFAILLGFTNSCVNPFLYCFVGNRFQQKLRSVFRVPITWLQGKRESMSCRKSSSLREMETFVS

[3] = target: T3, Type-2 angiotensin II receptor (Homo sapiens, UniProt P50052); experiment: Displacement of [125I]-Ang II from angiotensin II receptor type 2 in pig uterus myometrium; set-up: species or system Sus scrofa; conditions: target entry is the homologue from another species
T3 sequence (P50052 whole entry): T2 sequence (whole entry)
How it was run: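 Porcine uterine myometrial membranes (10 mg tissue equivalent) with 1 µM losartan to block AT1. Tris-HCl pH 7.4 buffer with NaCl, MgCl2, EDTA, 0.2% BSA and peptidase inhibitors. Filtration, γ-counting; nonspecific binding with 1 µM Ang II.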

Compound | Ki [1] | Activity (NG108-15) | Activity (Counts/minute) [2] | Ki [3]
CC(C)[C@H](NC(=O)[C@H](C)NC(=O)[C@@H](N)CC(=O)O)C(=O)Nc1cccc2c1N[C@@H](Cc1ccc(O)cc1)C(=O)N(CC(=O)N[C@@H](Cc1c[nH]cn1)C(=O)N1CCC[C@H]1C(=O)N[C@@H](Cc1ccccc1)C(=O)O)C2 | > 10 µM | – | – | –
CC(C)[C@H](NC(=O)[C@H](CCCN=C(N)N)NC(=O)[C@@H](N)CC(=O)O)C(=O)Nc1cccc2c1N[C@@H](Cc1ccc(O)cc1)C(=O)N(CC(=O)N[C@@H](Cc1c[nH]cn1)C(=O)N1CCC[C@H]1C(=O)N[C@@H](Cc1ccccc1)C(=O)O)C2 | > 10 µM | 9.88% | – | –
Cc1cc(Cn2cnc3c2C[C@@H](C(=O)O)N(C(=O)C(c2ccccc2)c2ccccc2)C3)ccc1N(C)C | – | – | 68700 | –
NC(N)=NCCC[C@H](NC(=O)[C@@H](N)CC(=O)O)C(=O)Nc1ccc2c(c1)CN(CC(=O)N[C@@H](Cc1c[nH]cn1)C(=O)N1CCC[C@H]1C(=O)N[C@@H](Cc1ccccc1)C(=O)O)C(=O)[C@H](Cc1ccc(O)cc1)N2 | > 10 µM | – | – | –
CC[C@H](C)[C@H](NC(=O)[C@H](Cc1ccc(O)cc1)NC(=O)[C@@H](NC(=O)[C@H](CCCN=C(N)N)NC(=O)[C@@H](N)CC(=O)O)C(C)C)C(=O)N[C@@H](Cc1ccc(N)cc1)C(=O)N1CCC[C@H]1C(=O)N[C@@H](Cc1ccccc1)C(=O)O (H-DRVYI[Phe(4-NH2)]PF-OH) | > 10 µM | – | – | –
CC(C)[C@H](NC(=O)[C@H](CCCN=C(N)N)NC(=O)[C@@H](N)CC(=O)O)C(=O)Nc1ccc2c(c1)CN(CC(=O)N[C@@H](Cc1c[nH]cn1)C(=O)N1CCC[C@H]1C(=O)N[C@@H](Cc1ccccc1)C(=O)O)C(=O)[C@H](Cc1ccc(O)cc1)N2 | > 10 µM | 11.1% | 45400 | 0.003 µM
C[C@H](NC(=O)[C@@H](N)CC(=O)O)C(=O)Nc1cccc2c1N[C@@H](Cc1ccc(O)cc1)C(=O)N(CC(=O)N[C@@H](Cc1c[nH]cn1)C(=O)N1CCC[C@H]1C(=O)N[C@@H](Cc1ccccc1)C(=O)O)C2 | > 10 µM | – | – | –
NC(N)=NCCC[C@H](NC(=O)[C@@H](N)CC(=O)O)C(=O)Nc1cccc2c1N[C@@H](Cc1ccc(O)cc1)C(=O)N(CC(=O)N[C@@H](Cc1c[nH]cn1)C(=O)N1CCC[C@H]1C(=O)N[C@@H](Cc1ccccc1)C(=O)O)C2 | > 10 µM | 9.35% | – | –
CC[C@@H](C)[C@@H](C(=O)N[C@@H](Cc1c[nH]cn1)C(=O)N1CCC[C@H]1C(=O)N[C@@H](Cc1ccccc1)C(=O)O)N1Cc2cccc(NC(=O)[C@@H](NC(=O)[C@H](CCCN=C(N)N)NC(=O)[C@@H](N)CC(=O)O)C(C)C)c2N[C@@H](Cc2ccc(O)cc2)C1=O | > 10 µM | – | – | –
CC[C@@H](C)[C@@H](C(=O)N[C@@H](Cc1c[nH]cn1)C(=O)N1CCC[C@H]1C(=O)N[C@@H](Cc1ccccc1)C(=O)O)N1Cc2cccc(NC(=O)[C@H](CCCN=C(N)N)NC(=O)[C@@H](N)CC(=O)O)c2N[C@@H](Cc2ccc(O)cc2)C1=O | > 10 µM | – | – | –
